Compound activity (PubChem BioAssay)
CAL PDZ FP-1: CAL PDZ (human) peptide binding inhibition | inhibition, % at 24.9 µM | purified CAL PDZ, TMR-peptide fluorescence polarization, 1 h | 0.92% of 300,000 active;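 active = mean inhibition of at least 30% with at least half of replicates also reaching 30%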
dFosB activator: activators of mouse delta FosB homodimer; P13346; purified delta FosB, TAMRA-CDK5 oligo fluorescence polarization; percent of positive-control signal above neutral wells; activation, % at 25 µM; 0.99% of 340,000 active;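 active = mean activation above about 17%, with every replicate also reaching it, limit read from the data, passing the limit was not always enough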
CDK5 inh: blocks human CDK5/p35 kinase activity. Q00535+Q15078. inhibition, % at 10 µM. Recombinant CDK5/p35, ADP-Glo luminescence, 60 min. 0.01% of 330,000 active;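 active = highest replicate inhibition of at least 50% and at least 75% of replicates reaching 50%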
Target sequence (Q00535 whole entry, looked up): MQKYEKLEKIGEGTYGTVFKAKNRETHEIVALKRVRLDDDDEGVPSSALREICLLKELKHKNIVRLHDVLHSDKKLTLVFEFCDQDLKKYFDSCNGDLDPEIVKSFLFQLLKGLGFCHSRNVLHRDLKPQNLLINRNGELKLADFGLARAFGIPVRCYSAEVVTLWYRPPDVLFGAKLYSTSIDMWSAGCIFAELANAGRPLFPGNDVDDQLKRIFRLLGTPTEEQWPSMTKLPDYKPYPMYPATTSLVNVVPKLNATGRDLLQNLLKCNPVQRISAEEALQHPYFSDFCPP
Target sequence (Q15078 whole entry, looked up): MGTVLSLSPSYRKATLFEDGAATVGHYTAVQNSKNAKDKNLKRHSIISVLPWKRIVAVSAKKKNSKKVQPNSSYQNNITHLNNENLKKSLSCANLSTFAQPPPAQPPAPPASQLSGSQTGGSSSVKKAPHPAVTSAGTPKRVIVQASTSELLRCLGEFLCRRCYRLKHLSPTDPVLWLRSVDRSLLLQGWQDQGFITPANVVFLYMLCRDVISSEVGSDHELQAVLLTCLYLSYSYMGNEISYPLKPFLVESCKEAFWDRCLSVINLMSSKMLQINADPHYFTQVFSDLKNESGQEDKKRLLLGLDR
C2C12 statin: suppressors of simvastatin-induced myotoxicity in C2C12 myotubes; AID 602340; 0.78% of 330,000 active; ATP luminescence, 48 h; scaled: DMSO 0, geranylgeraniol control 100; rescue of ATP level, % at 7.49 µM;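 active = mean ATP rescue above about 67%, or every replicate alone reaching that limit, limit read from the data, passing the limit was not always enough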;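 also: myotubes were challenged with 10 µM simvastatin during compound exposure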
CAL PDZ FP-2: human CAL PDZ-peptide interaction inhibition; Q9HD26; purified CAL PDZ, TMR-peptide fluorescence polarization, 1 h; inhibition, % at 20 µM; 0.02% of 330,000 active; AID 504414;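 active = highest replicate inhibition of at least 40%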
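Control set: unlabelled peptide and DMSO controls / Material: purified CerCALP PDZ construct / Timing: 1 h incubation at room temperature before polarization reading / Doses: 20 µM, one dose / Detection: fluorescence polarization (mP)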
S100A4 MyoIIA: S100A4-myosin IIA interaction inhibition; inhibition, % at 10.7 µM; 0.14% of 360,000 active; S100A4/TAMRA-MyoIIA peptide fluorescence polarization;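 active = mean inhibition of at least 70% across replicates, with every replicate also reaching that level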
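Material: S100A4 monomer protein | Medium: HEPES pH 7.2 with CaCl2, KCl, NaCl, DTT, Triton | Reagent: Labelled myosin peptide probe, 5 nM | Doses: One dose per compound | Times: 5 min incubation before reading | Benchmarks: Neutral control DMSO, positive control TFP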
Numbers stand for hits; . = inactive; / = no result shown. Shown are actives, neighbours in structure and some others; about 2% of the full set was active somewhere.

SMILES | CAL PDZ FP-1 | dFosB activator | CDK5 inh | C2C12 statin | CAL PDZ FP-2 | S100A4 MyoIIA
Cc1ccc(NC(=O)CSc2nnc(CNC(=O)c3ccco3)o2)cc1 | . | . | . | . | . | .
Cc1ccc(S(=O)(=O)Nc2ccc3c(c2)C(=O)N([C@H](C)CO)C[C@@H](C)[C@@H](CN(C)C(=O)NC(C)C)OCCCC[C@@H](C)O3)cc1 | / | / | / | / | / | 106.9
COc1ccc(/C=N/n2c(=O)[nH]c3c([nH]c4ccc(F)cc43)c2=O)cc1CN1CCCCC1 | . | 31 | . | . | . | .
O=C(NC1CCCC1)c1ccc2c(c1)S(=O)(=O)c1ccccc1C2=O | . | . | . | . | . | .
CCOC(=O)c1c(NC(=O)c2noc(C)c2[N+](=O)[O-])sc(C(C)=O)c1C | . | . | . | / | . | .
C[C@H]1CN([C@@H](C)CO)C(=O)Cc2cc(NS(=O)(=O)c3ccc(F)cc3)ccc2O[C@H]1CN(C)C | / | / | / | . | / | .
CCOC(=O)C1CCN(C=Nc2cc(C)on2)CC1 | . | . | . | 147.2 | . | /
NC(=O)C1CCCN(C(=O)CCCNC(=O)c2ccc(Cl)cc2)C1 (stereo unspecified) | 73 | . | . | . | . | .
O=C1NC(=O)N(Cc2ccccc2)CC1Br (stereo unspecified) | 31 | . | . | . | . | .
C[C@@H]1CN([C@H](C)CO)S(=O)(=O)c2ccc(C#CC3CC3)cc2O[C@@H]1CN(C)Cc1ccccc1 | / | / | / | . | / | .
CC(=O)N1[C@@H]2c3ccc(C4=CCCC4)c(=O)n3C[C@H]1[C@H](CO)[C@H]2C(=O)NC1CCCCC1 | / | / | / | . | / | /
Cc1ccc(CSCC(=O)N2CCOCC2)cc1 | . | . | . | 104.2 | . | /
O=C(Nc1ccc(F)cc1)N1CCCCN2[C@H](CO)[C@H](c3ccc(C#Cc4ccccn4)cc3)[C@H]2C1 | / | / | / | / | / | 86.5
C[C@@H]1CN([C@@H](C)CO)C(=O)c2cc(NS(=O)(=O)c3ccc(Cl)cc3)ccc2O[C@@H](C)CCCCO[C@H]1CN(C)Cc1ccccc1 | / | / | / | / | / | .
CC1CN(C(=O)N[C@@H](Cc2ccccc2)C(=O)O)CC(C)O1 (stereo partly specified) | . | . | . | 86 | . | /
COc1ccc(S(=O)(=O)N2CCN(Cc3cccc(Cl)c3)CC2)cc1 | . | . | . | 105 | . | /
CCCCCCCCCCCCCCCC[n+]1ccc(C(N)=O)cc1 | . | 45.1 | . | / | . | /
Cc1cc(C(=O)COC(=O)c2ccc(NC(=O)CC#N)cc2)c(C)n1C1CC1 | . | . | . | . | . | .
Clc1ccc(-c2ccnc(Oc3ccc4ccccc4c3)n2)cc1 | . | . | . | . | . | /
O=C(CCN1CCN(C(c2ccccc2)c2ccccc2)CC1)N/N=C/c1ccc(O)cc1O | . | 36.7 | . | / | . | /
O=C(CSc1nnc(CNC(=O)c2ccco2)o1)Nc1ccc(F)cc1 | 57 | . | . | . | . | .
Cc1ccc(O)c(Nc2c3ccccc3nc3ccccc23)c1 | . | 34.6 | . | . | . | .
COc1cc(OC)cc(C(=O)Nc2ccccc2C(=O)N2CCCC2)c1 | . | . | . | 114.8 | . | /
COCC(=O)N(C)C[C@H]1Oc2ncc(-c3ccccc3C)cc2C(=O)N([C@@H](C)CO)C[C@@H]1C | / | / | / | . | / | .
CCOc1ccccc1N=Nc1c(C)[nH]n(C(N)=S)c1=O | 37 | . | . | . | / | .
SMILES | CAL PDZ FP-1 | dFosB activator | CDK5 inh | C2C12 statin | CAL PDZ FP-2 | S100A4 MyoIIA
COc1cc(/C=N\NC(=O)c2ccc(C)nc2)ccc1OC(=O)c1ccco1 | . | . | . | / | . | .
CCOc1ccccc1N(CC)C(=O)Cn1ncc2c(=O)oc3ccccc3c21 | / | . | . | . | . | .
CCc1ccc(NC(=O)CSc2nnc(CC)c(CC)n2)cc1 | . | . | . | / | . | /
CCCCNC(=O)c1ccc(CS(=O)(=O)c2cccc(C(F)(F)F)c2)o1 | . | . | . | 143.9 | . | /
COc1ccccc1C(=O)N/N=C/C(C)=C/c1ccccc1 | 35 | . | . | . | . | .
CCCCCCCCC(NC(=O)c1ccc(C#N)cc1)C(=O)NCCC (stereo unspecified) | . | . | . | 159 | . | .
Cn1c(=O)cc2c3c(c(N4CCCCC4)ccc31)C(=O)c1ccccc1-2 | / | / | / | / | / | 103.4
O=C(CCC(=O)N1CCN(S(=O)(=O)c2ccc(Cl)cc2)CC1)Nc1cccc(Br)c1 | . | . | . | 72 | . | .
CCn1c(=O)[nH]c(=O)c2c(N)c(C(=O)c3cc(F)ccc3F)sc21 | . | . | . | . | . | .
Cc1ccc(C(C(=O)NCc2ccco2)N(C(=O)Cn2nnc3ccccc32)c2ccccc2)o1 (stereo unspecified) | . | . | . | . | . | /
CNC[C@H]1OCCCC[C@@H](C)Oc2ccc(NC(=O)C3CCCCC3)cc2C(=O)N([C@@H](C)CO)C[C@@H]1C | / | / | / | . | / | 97
COC(CNS(=O)(=O)c1cc2c3c(c1)CCN3C(=O)CC2)OC | 48 | . | . | . | . | .
C[C@@H]1CCCCO[C@@H](CN(C)S(=O)(=O)c2cn(C)cn2)[C@H](C)CN([C@@H](C)CO)C(=O)c2cc(NC(=O)CCC(F)(F)F)ccc2O1 | / | / | / | . | / | .
Oc1ccccc1/C=N/c1c(-c2ccco2)nc2ccccn12 | . | . | . | 102.2 | . | /
CCN(CC)S(=O)(=O)c1ccc(N2CCc3cc(OC)c(OC)cc3C2)nc1 | 50.5 | . | . | . | . | .
O=c1[nH]c(/C(Cl)=C/c2c(F)cccc2Cl)nc2cc(Cl)ccc12 | . | . | . | / | . | .
Cc1ccc(NC(=O)c2nc[nH]c2C(=O)N2CCc3ccccc3C2)cc1 | . | . | . | . | . | .
CCOC(=O)Cn1nc(C)c([N+](=O)[O-])c1C | . | . | . | / | . | .
COc1ccc(N(C)C(=O)CC2(CC(=O)O)CCCCC2)cc1 | . | . | . | . | . | /
COC(=O)[C@@]1(Cc2ccccc2)[C@H]2C(=O)N(C)C(=O)[C@H]2[C@H]2CN=C(SCc3ccccc3)N21 | . | . | . | . | . | .
CN1/C(=C\C(=O)CSc2nnc(N)s2)C(C)(C)c2ccccc21 | . | . | . | . | . | .
Cn1cccc1CC(=O)N/N=C/c1ccco1 | . | . | . | / | . | .
CS(=O)(=O)N(CC(=O)NCc1ccco1)c1ccc(OCc2ccccc2)cc1 | . | . | . | 123 | . | .
COc1cccc(CSc2nnc(-c3ccncc3)n2C)c1 | 40 | . | . | . | . | .
Cc1noc(C)c1NC(=O)N(C)C[C@H]1Oc2ccc(NC(=O)CCC(F)(F)F)cc2C(=O)N([C@@H](C)CO)C[C@@H]1C | / | / | / | . | / | .
COc1cc(NC(=O)c2cccc(Cl)c2)c(OC)cc1NC(=O)CN1CCCCC1 | . | . | . | / | . | .
